Laboratory results from ChEMBL document CHEMBL1132230, “1-(1,2,5-Thiadiazol-4-yl)-4-azatricyclo[2.2.1.0(2,6)]heptanes as new potent muscarinic M1 agonists: structure-activity relationship for 3-aryl-2-propyn-1-yloxy and 3-aryl-2-propyn-1-ylthio derivatives” (J Med Chem, 1999).
pEC50, pIC50: −log10 of the molar value.

Experiments:
[1] = Ratio of EC50(CHO-M2) and EC50(A9L-M1); assay type: functional
How it was run: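 Ratio of EC50 for inhibition of forskolin-stimulated cAMP in human-M2 CHO cells to EC50 for PI hydrolysis in A9L-M1 cells, both measured in this work.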

[2] = biological target: T1, Muscarinic acetylcholine receptor M2 (Rattus norvegicus, UniProt P10980); assay: Inhibition of [3H]- Oxo-M binding at Muscarinic acetylcholine receptor M2 in rat brain membranes.; assay type: cell membranes
T1 sequence (P10980 whole entry): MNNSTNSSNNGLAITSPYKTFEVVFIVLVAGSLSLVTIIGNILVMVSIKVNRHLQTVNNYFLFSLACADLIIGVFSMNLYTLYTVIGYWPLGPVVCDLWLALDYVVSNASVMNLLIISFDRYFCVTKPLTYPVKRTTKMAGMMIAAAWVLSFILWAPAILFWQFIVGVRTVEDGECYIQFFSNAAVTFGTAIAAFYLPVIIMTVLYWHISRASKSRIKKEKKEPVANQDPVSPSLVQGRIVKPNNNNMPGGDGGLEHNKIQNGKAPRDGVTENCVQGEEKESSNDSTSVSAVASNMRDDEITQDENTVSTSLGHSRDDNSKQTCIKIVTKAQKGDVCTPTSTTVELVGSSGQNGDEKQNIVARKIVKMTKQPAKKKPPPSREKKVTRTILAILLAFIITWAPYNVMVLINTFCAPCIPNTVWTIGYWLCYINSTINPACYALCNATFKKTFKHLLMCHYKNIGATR
How it was run: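 Rat cortex homogenized in 20 mM HEPES pH 7.4 and centrifuged at 40000g. Membranes incubated 60 min at room temperature with 1 nM (final) [³H]oxotremorine-M and compound. Separated on PEI-soaked GF/C filters and counted by scintillation. Nonspecific binding defined with 10 μM arecoline. Value reported as IC50.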

[3] = biological target: T2, Muscarinic acetylcholine receptor M2 (Homo sapiens, UniProt P08172); assay: Compound was tested for its potency at M-2 receptor by inhibiting forskolin induced c-AMP formation in CHO-M2 cells human M2 receptor; assay type: functional, cell-based
T2 sequence (P08172 whole entry): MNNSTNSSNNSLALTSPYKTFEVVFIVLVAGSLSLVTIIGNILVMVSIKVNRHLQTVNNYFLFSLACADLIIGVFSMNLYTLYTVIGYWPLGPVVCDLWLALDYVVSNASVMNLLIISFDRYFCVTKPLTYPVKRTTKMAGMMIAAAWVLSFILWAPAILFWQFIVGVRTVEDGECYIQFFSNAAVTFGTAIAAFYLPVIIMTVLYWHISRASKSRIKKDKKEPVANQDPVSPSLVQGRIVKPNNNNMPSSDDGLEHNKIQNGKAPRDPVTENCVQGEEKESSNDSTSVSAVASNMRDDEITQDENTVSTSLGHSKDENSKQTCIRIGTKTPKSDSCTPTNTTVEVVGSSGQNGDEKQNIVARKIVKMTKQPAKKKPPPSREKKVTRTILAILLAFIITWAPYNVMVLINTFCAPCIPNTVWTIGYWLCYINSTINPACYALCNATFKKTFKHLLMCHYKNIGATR
How it was run: (§1)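 CHO cells transfected with human M2 receptor plasmid and cultured with atropine and methotrexate; atropine withdrawn overnight. Cells detached with PBS/1 mM EDTA, then preincubated 30 min at 0 °C in DMEM/20 mM HEPES pH 7.4 with 0.5 mM IBMX. Compound added and 10 μM forskolin (final) started a 10 min, 37 °C incubation, stopped with ice-cold ethanol. cAMP measured by radioimmunoassay.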

[4] = biological target: T3, Muscarinic acetylcholine receptor M2 (Homo sapiens) (UniProt P08172); assay: Inhibition of forskolin induced c-AMP formation in CHO-M2 cells expressing human M2 receptor.; assay type: functional, cell-based; how it was run: as §1
T3 sequence (whole entry): T2 sequence (P08172 whole entry)

[5] = biological target: T4, Muscarinic acetylcholine receptor M1 (Homo sapiens, UniProt P11229); assay: Stimulation of phosphoinositol hydrolysis in the mouse fibroblast cell line A9L-M1 expressing Muscarinic acetylcholine receptor M1.; assay type: functional, cell-based
T4 sequence (P11229 whole entry): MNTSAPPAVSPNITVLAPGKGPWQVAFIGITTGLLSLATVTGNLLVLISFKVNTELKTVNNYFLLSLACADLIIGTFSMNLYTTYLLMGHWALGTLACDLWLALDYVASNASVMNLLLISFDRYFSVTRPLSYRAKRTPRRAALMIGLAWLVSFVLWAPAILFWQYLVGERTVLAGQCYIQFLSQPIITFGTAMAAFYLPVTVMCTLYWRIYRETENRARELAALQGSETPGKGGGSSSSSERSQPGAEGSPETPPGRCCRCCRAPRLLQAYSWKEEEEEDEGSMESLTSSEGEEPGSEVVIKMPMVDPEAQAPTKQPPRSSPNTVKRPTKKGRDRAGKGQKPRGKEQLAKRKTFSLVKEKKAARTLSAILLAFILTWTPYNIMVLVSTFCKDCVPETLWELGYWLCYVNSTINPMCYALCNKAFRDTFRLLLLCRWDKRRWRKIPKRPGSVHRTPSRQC

[6] = biological target: T3, Muscarinic acetylcholine receptor M2 (Homo sapiens); assay: Compound was tested for its potency at Muscarinic acetylcholine receptor M2 by inhibiting forskolin induced c-AMP formation in CHO-M2 cells expressing human M2 receptor; assay type: functional, cell-based
How it was run: (§2)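 Human M2 receptor plasmid transfected into CHO cells […], cultured in DMEM/10% FBS with 1 μM atropine and 1 μM methotrexate; atropine-free medium overnight before assay. Cells detached with PBS + 1 mM EDTA, washed into DMEM + 20 mM HEPES pH 7.4 + 0.5 mM IBMX, preincubated 30 min at 0 °C. Forskolin 10 μM final, 10 min at 37 °C; ethanol stop; cAMP by radioimmunoassay.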

[7] = biological target: T3, Muscarinic acetylcholine receptor M2 (Homo sapiens); assay: Compound was tested for its potency towards Muscarinic acetylcholine receptor M2 by inhibiting forskolin induced c-AMP formation in CHO-M2 cells expressing human Muscarinic acetylcholine receptor M2 receptor; assay type: functional, cell-based; how it was run: as §1
[8] = biological target: T2, Muscarinic acetylcholine receptor M2; assay: Compound was tested for its potency towards Muscarinic acetylcholine receptor M2 by inhibiting forskolin induced c-AMP formation in CHO-M2 cells; assay type: functional, cell-based; how it was run: as §2
[9] = biological target: T1, Muscarinic acetylcholine receptor M2; assay: In vitro Muscarinic acetylcholine receptor M2 binding was evaluated in rat brain membranes by using [3H]- Oxo-M; assay type: cell membranes
How it was run: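 Rat cortex homogenized in 20 mM Hepes pH 7.4 and spun 10 min at 40000g; pellet resuspended and incubated with [3H]oxotremorine-M (1 nM final) plus test drug for 60 min at room temperature. Bound and free separated by vacuum filtration on PEI-presoaked GF/C filters, then scintillation counting.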

[10] = biological target: T4, Muscarinic acetylcholine receptor M1; assay: (§3) Compound was tested for its ability to stimulate phosphoinositol (PI) hydrolysis in the mouse fibroblast cell line A9L-M1 expressing Muscarinic acetylcholine receptor M1 (100 uM concentration); assay type: functional, cell-based
How it was run: (§4)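 A9L mouse fibroblasts stably expressing M1, grown to confluence in DMEM/10% FCS with 1.3 μCi/mL [³H]inositol for 48 h, detached with trypsin and resuspended in HEPES/LiCl buffer (LiCl 10 mM, pH 7.4). Cells incubated 45 min at 37 °C with compound up to 100 μM. Total [³H]inositol phosphates separated by ion exchange and counted.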

[11] = biological target: T5, Muscarinic acetylcholine receptor M1 (Homo sapiens) (UniProt P11229); assay: as §3; assay type: functional, cell-based; how it was run: as §4
T5 sequence (whole entry): T4 sequence (P11229 whole entry)

pIC50 [2]	pEC50 [3]	Max [4] [%]	pEC50 [5]	Max [6] [%]	Max [7] [%]	pEC50 [8]	pEC50 [10]	Max [11] [%]	SMILES	Ratio [1]	pIC50 [9]
7.52	5.57	68	7.69						Fc1cc(F)cc(C#CCOc2nsnc2C23CN4CC2C3C4)c1	133	
7.80				99					C(#Cc1ccccc1)COc1nsnc1C12CN3CC1C2C3	11	
7.57	6.07	106	7.21						C(#Cc1ccccc1)CSc1nsnc1C12CN3CC1C2C3	14	
7.04	5.83	76	6.96						Fc1cc(Cl)cc(C#CCOc2nsnc2C23CN4CC2C3C4)c1	13	
7.33	5.64	101	7.98						Clc1cccc(C#CCOc2nsnc2C23CN4CC2C3C4)c1	217	
6.85	6.12	90	7.34						Fc1cc(Cl)cc(C#CCSc2nsnc2C23CN4CC2C3C4)c1	17	
7.55	5.78	79	8.12						Fc1cc(F)cc(C#CCSc2nsnc2C23CN4CC2C3C4)c1	218	
7.31	6.17	96	8.05						Clc1cccc(C#CCSc2nsnc2C23CN4CC2C3C4)c1	74	
7.70	7.08	88	8.35						Fc1ccc(C#CCSc2nsnc2C23CN4CC2C3C4)cc1	18	
7.20	5.92	102							Clc1ccc(C#CCOc2nsnc2C23CN4CC2C3C4)cc1		
7.59	6.04	106	8.60						Fc1cccc(C#CCSc2nsnc2C23CN4CC2C3C4)c1	362	
			5.15		89	4.57			COc1cccc(C#CCO/N=C2\CN3CCC2C3)c1 (stereo not given)	4	6.82
5.77		23	5.92						Clc1cc(Cl)cc(C#CCOc2nsnc2C23CN4CC2C3C4)c1		
					100				C[N+](C)(C)CCOC(N)=O		
6.62	7.10	76	6.97						Clc1ccc(C#CCSc2nsnc2C23CN4CC2C3C4)cc1	1	
7.68	6.17						8.31	91	Fc1cccc(C#CCOc2nsnc2C23CN4CC2C3C4)c1	139	
6.10	6.28	84	5.74						Clc1cc(Cl)cc(C#CCSc2nsnc2C23CN4CC2C3C4)c1	0.3	
8.00	6.10	109	7.15						Fc1ccc(C#CCOc2nsnc2C23CN4CC2C3C4)cc1	11	
7.85		115							CN1CCC=C(c2nsnc2OCC#Cc2ccccc2)C1	2	

SMILES	pIC50 [2]	pEC50 [3]	Max [4] [%]	pEC50 [5]	Max [6] [%]	Max [7] [%]	pEC50 [8]	pEC50 [10]	Max [11] [%]	Ratio [1]	pIC50 [9]
CCCCCCOc1nsnc1C1=CCCN(C)C1 [XANOMELINE]						82					7.80
